Data: ChEMBL document CHEMBL1250442, “Inhibiting gene expression at transcription start sites in chromosomal DNA with antigene RNAs” (Nat Chem Biol, 2005)
Calls of active or inactive are those of the source. The rule behind the calls is not given here.

Experiments:
T47D [1] = assay: Inhibition of PR-B gene expression in human T47D cells at 25 nM by syber green assay in presence of 10 nM estradiol; type: functional, cell-based
T47D [2] = assay: Inhibition of PR-B mRNA gene expression in human T47D cells at 100 nM by syber green assay; type: functional
In short: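 T47D cells in RPMI-1640 with 10% FBS, NEAA, insulin, 37 °C, 5% CO2. Plated two days before transfection without antibiotics. Oligofectamine-mediated duplex RNA transfection at 100 nM final, medium changed at 24 h, harvest five days post-transfection. Total RNA extracted with TRIzol. hPR mRNA quantified by SYBR Green qPCR: 50 °C 2 min, 95 °C 10 min, then 40 cycles of 95 °C 15 s / 60 °C 1 min.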

T47D [3] = assay: Inhibition of PR-A mRNA gene expression in human T47D cells at 100 nM by syber green assay; type: functional
In short: (§1)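 T47D cells plated at 80,000/well without antibiotics two days before Oligofectamine transfection with agRNA duplex (25 or 100 nM final); medium changed at 24 h, harvest day 5 unless stated otherwise. TRIzol total RNA; PR mRNA by real-time PCR with SYBR Green: 50 °C 2 min, 95 °C 10 min, 40 cycles 95 °C 15 s/60 °C 1 min.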

T47D [4] = assay: Inhibition of PR-A gene expression in human T47D cells at 25 nM by syber green assay in presence of 10 nM estradiol; type: functional, cell-based
T47D [5] = assay: Inhibition of PR-B gene expression in human T47D cells at 25 nM by syber green assay; type: functional; in short: as §1
T47D [6] = assay: Inhibition of PR-A gene expression in human T47D cells at 25 nM by syber green assay; type: functional; in short: as §1

Row | Structure (SMILES) | inhibition (T47D [1]) | inhibition at 0.1 µM (T47D [2]) [%] | inhibition at 0.1 µM (T47D [3]) [%] | inhibition (T47D [4]) | inhibition at 0.025 µM (T47D [5]) [%] | inhibition at 0.025 µM (T47D [6]) [%]
1 | Cc1cn(CC(=O)N(CCNC(=O)CN(CCNC(=O)CN(CCNC(=O)CN(CCNC(=O)CN(CCNC(=O)CN(CCNC(=O)CN(CCNC(=O)CN(CCNC(=O)CN(CCNC(=O)CN(CCNC(=O)CN(CCNC(=O)CN(CCNC(=O)CN(CCNC(=O)CN(CCNC(=O)CN(CCNC(=O)CN(CCNC(=O)CN(CCNC(=O)CN(CCNC(=O)CN(CCNC(=O)CN(CCNC(=O)CN)C(=O)Cn2cnc3c(=O)[nH]c(N)nc32)C(=O)Cn2cnc3c(=O)[nH]c(N)nc32)C(=O)Cn2ccc(N)nc2=O)C(=O)Cn2cnc3c(=O)[nH]c(N)nc32)C(=O)Cn2ccc(=O)[nH]c2=O)C(=O)Cn2ccc(=O)[nH]c2=O)C(=O)Cn2cnc3c(=O)[nH]c(N)nc32)C(=O)Cn2ccc(=O)[nH]c2=O)C(=O)Cn2ccc(=O)[nH]c2=O)C(=O)Cn2cnc3c(N)ncnc32)C(=O)Cn2cnc3c(=O)[nH]c(N)nc32)C(=O)Cn2cnc3c(N)ncnc32)C(=O)Cn2cnc3c(N)ncnc32)C(=O)Cn2cnc3c(N)ncnc32)C(=O)Cn2cnc3c(=O)[nH]c(N)nc32)C(=O)Cn2ccc(N)nc2=O)C(=O)Cn2ccc(=O)[nH]c2=O)C(=O)Cn2cnc3c(=O)[nH]c(N)nc32)C(=O)Cn2ccc(=O)[nH]c2=O)CC(=O)NCCN(CC(=O)NCC(=O)O)C(=O)Cn2cc(C)c(=O)[nH]c2=O)c(=O)[nH]c1=O | Active | < 20 | < 20 | Active | < 20 | < 20
2 | Cc1cn(CC(=O)N(CCNC(=O)CN(CCNC(=O)CN(CCNC(=O)CN(CCNC(=O)CN(CCNC(=O)CN(CCNC(=O)CN(CCNC(=O)CN(CCNC(=O)CN(CCNC(=O)CN(CCNC(=O)CN(CCNC(=O)CN(CCNC(=O)CN(CCNC(=O)CN(CCNC(=O)CN(CCNC(=O)CN(CCNC(=O)CN(CCNC(=O)CN(CCNC(=O)CN(CCNC(=O)CN(CCNC(=O)CN(CCNC(=O)CN)C(=O)Cn2ccc(N)nc2=O)C(=O)Cn2ccc(=O)[nH]c2=O)C(=O)Cn2cnc3c(=O)[nH]c(N)nc32)C(=O)Cn2cnc3c(=O)[nH]c(N)nc32)C(=O)Cn2ccc(N)nc2=O)C(=O)Cn2ccc(N)nc2=O)C(=O)Cn2cnc3c(N)ncnc32)C(=O)Cn2cnc3c(=O)[nH]c(N)nc32)C(=O)Cn2ccc(=O)[nH]c2=O)C(=O)Cn2ccc(N)nc2=O)C(=O)Cn2ccc(N)nc2=O)C(=O)Cn2cnc3c(N)ncnc32)C(=O)Cn2ccc(N)nc2=O)C(=O)Cn2cnc3c(N)ncnc32)C(=O)Cn2cnc3c(=O)[nH]c(N)nc32)C(=O)Cn2ccc(N)nc2=O)C(=O)Cn2ccc(=O)[nH]c2=O)C(=O)Cn2cnc3c(=O)[nH]c(N)nc32)C(=O)Cn2ccc(=O)[nH]c2=O)C(=O)Cn2cc(C)c(=O)[nH]c2=O)CC(=O)O)c(=O)[nH]c1=O | Active | 71 | 26 | Active | < 20 | < 20
3 | Cc1cn(CC(=O)N(CCNC(=O)CN(CCNC(=O)CN(CCNC(=O)CN(CCNC(=O)CN(CCNC(=O)CN(CCNC(=O)CN(CCNC(=O)CN(CCNC(=O)CN(CCNC(=O)CN(CCNC(=O)CN(CCNC(=O)CN(CCNC(=O)CN(CCNC(=O)CN(CCNC(=O)CN(CCNC(=O)CN(CCNC(=O)CN(CCNC(=O)CN(CCNC(=O)CN(CCNC(=O)CN(CCNC(=O)CN)C(=O)Cn2cnc3c(N)ncnc32)C(=O)Cn2cnc3c(N)ncnc32)C(=O)Cn2cnc3c(N)ncnc32)C(=O)Cn2cnc3c(=O)[nH]c(N)nc32)C(=O)Cn2ccc(N)nc2=O)C(=O)Cn2ccc(=O)[nH]c2=O)C(=O)Cn2cnc3c(=O)[nH]c(N)nc32)C(=O)Cn2ccc(=O)[nH]c2=O)C(=O)Cn2ccc(N)nc2=O)C(=O)Cn2ccc(=O)[nH]c2=O)C(=O)Cn2cnc3c(=O)[nH]c(N)nc32)C(=O)Cn2cnc3c(=O)[nH]c(N)nc32)C(=O)Cn2ccc(N)nc2=O)C(=O)Cn2ccc(N)nc2=O)C(=O)Cn2cnc3c(N)ncnc32)C(=O)Cn2cnc3c(=O)[nH]c(N)nc32)C(=O)Cn2ccc(=O)[nH]c2=O)C(=O)Cn2ccc(N)nc2=O)C(=O)Cn2ccc(N)nc2=O)CC(=O)NCCN(CC(=O)NCC(=O)O)C(=O)Cn2cc(C)c(=O)[nH]c2=O)c(=O)[nH]c1=O | Active | < 20 | < 20 | Active | < 20 | < 20
4 | Cc1cn(CC(=O)N(CCNC(=O)CN(CCNC(=O)CN(CCNC(=O)CN(CCNC(=O)CN(CCNC(=O)CN(CCNC(=O)CN(CCNC(=O)CN(CCNC(=O)CN(CCNC(=O)CN(CCNC(=O)CN(CCNC(=O)CN(CCNC(=O)CN(CCNC(=O)CN(CCNC(=O)CN(CCNC(=O)CN(CCNC(=O)CN(CCNC(=O)CN(CCNC(=O)CN(CCNC(=O)CN(CCNC(=O)CN(CCNC(=O)CN)C(=O)Cn2cnc3c(=O)[nH]c(N)nc32)C(=O)Cn2ccc(=O)[nH]c2=O)C(=O)Cn2ccc(N)nc2=O)C(=O)Cn2ccc(=O)[nH]c2=O)C(=O)Cn2cnc3c(=O)[nH]c(N)nc32)C(=O)Cn2cnc3c(=O)[nH]c(N)nc32)C(=O)Cn2ccc(N)nc2=O)C(=O)Cn2ccc(N)nc2=O)C(=O)Cn2cnc3c(N)ncnc32)C(=O)Cn2cnc3c(=O)[nH]c(N)nc32)C(=O)Cn2ccc(=O)[nH]c2=O)C(=O)Cn2ccc(N)nc2=O)C(=O)Cn2ccc(N)nc2=O)C(=O)Cn2cnc3c(N)ncnc32)C(=O)Cn2ccc(N)nc2=O)C(=O)Cn2cnc3c(N)ncnc32)C(=O)Cn2cnc3c(=O)[nH]c(N)nc32)C(=O)Cn2ccc(N)nc2=O)C(=O)Cn2ccc(=O)[nH]c2=O)C(=O)Cn2cc(C)c(=O)[nH]c2=O)CC(=O)O)c(=O)[nH]c1=O | Active | 88 | 67 | Active | 73 | 67
5 | Cc1cn(CC(=O)N(CCNC(=O)CN(CCNC(=O)CN(CCNC(=O)CN(CCNC(=O)CN(CCNC(=O)CN(CCNC(=O)CN(CCNC(=O)CN(CCNC(=O)CN(CCNC(=O)CN(CCNC(=O)CN(CCNC(=O)CN(CCNC(=O)CN(CCNC(=O)CN(CCNC(=O)CN(CCNC(=O)CN(CCNC(=O)CN(CCNC(=O)CN(CCNC(=O)CN(CCNC(=O)CN(CCNC(=O)CN)C(=O)Cn2cnc3c(=O)[nH]c(N)nc32)C(=O)Cn2ccc(=O)[nH]c2=O)C(=O)Cn2ccc(=O)[nH]c2=O)C(=O)Cn2cnc3c(=O)[nH]c(N)nc32)C(=O)Cn2ccc(=O)[nH]c2=O)C(=O)Cn2ccc(=O)[nH]c2=O)C(=O)Cn2cnc3c(N)ncnc32)C(=O)Cn2cnc3c(=O)[nH]c(N)nc32)C(=O)Cn2cnc3c(N)ncnc32)C(=O)Cn2cnc3c(N)ncnc32)C(=O)Cn2cnc3c(N)ncnc32)C(=O)Cn2cnc3c(=O)[nH]c(N)nc32)C(=O)Cn2ccc(N)nc2=O)C(=O)Cn2ccc(=O)[nH]c2=O)C(=O)Cn2cnc3c(=O)[nH]c(N)nc32)C(=O)Cn2ccc(=O)[nH]c2=O)C(=O)Cn2ccc(N)nc2=O)C(=O)Cn2ccc(=O)[nH]c2=O)C(=O)Cn2cnc3c(=O)[nH]c(N)nc32)CC(=O)NCCN(CC(=O)NCC(=O)O)C(=O)Cn2cc(C)c(=O)[nH]c2=O)c(=O)[nH]c1=O | Active | < 20 | < 20 | Active | < 20 | < 20
